Experimental data taken from ChEMBL document CHEMBL4261600 (Eur J Med Chem, 2018).

How the values were obtained:
CDK2/Cyclin A2 = CDK2/Cyclin A2 (Homo sapiens, UniProt P24941); assay: Inhibition of recombinant full length His-tagged human CDK2/CyclinA expressed in baculovirus expression system
[1] = target: Ephrin type-B receptor 1 (Homo sapiens) (UniProt P54762); assay: Binding affinity to wild-type human partial length EPHB1 (P589 to T911 residues) expressed in bacterial expression system assessed as remaining unbound target protein level at 1000 nM by Kinomescan method relative to control
[2] = target: Serine/threonine-protein kinase Nek2 (Homo sapiens) (UniProt P51955); assay: Binding affinity to wild-type human partial length NEK2 (M1 to K309 residues) expressed in bacterial expression system assessed as remaining unbound target protein level at 1000 nM by Kinomescan method relative to control
[3] = target: Phosphatidylinositol 4-kinase beta (Homo sapiens) (UniProt Q9UBF8); assay: Binding affinity to wild-type human full length PIK4CB (M1 to M828 residues) expressed in mammalian expression system assessed as remaining unbound target protein level at 1000 nM by Kinomescan method relative to control
Method in brief: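 Profiled in a KINOMEscan binding panel with the inhibitor at a single concentration of 1 μM. Binding to each kinase was read out as percent of control, relative to a DMSO control. Strong binders were defined as those with a percent control value below 1.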

[4] = target: Serine/threonine-protein kinase Nek3 (Homo sapiens) (UniProt P51956); assay: Binding affinity to wild-type human full length NEK3 (M1 to R506 residues) expressed in mammalian expression system assessed as remaining unbound target protein level at 1000 nM by Kinomescan method relative to control
Method in brief: (§1)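 Single-point competition binding screen across a panel of 468 kinases and mutants, with the inhibitor at 1 μM. Binding is read out as percent of a DMSO control, and targets below 1 percent control were classed as strong binders.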

[5] = system: Phosphatidylinositol 4,5-bisphosphate 3-kinase catalytic subunit alpha isoform (Homo sapiens), P42336 [H1047Y]; assay: Binding affinity to human partial length PIK3CA H1047Y mutant (R108 to N1068 residues) expressed in mammalian expression system assessed as remaining unbound target protein level at 1000 nM by Kinomescan method relative to control
Phosphatidylinositol 4,5-bisphosphate 3-kinase catalytic subunit alpha isoform (Homo sapiens), P42336 [H1047Y], sequence (P42336 whole entry H1047Y, the tested form may be a part, canonical isoform): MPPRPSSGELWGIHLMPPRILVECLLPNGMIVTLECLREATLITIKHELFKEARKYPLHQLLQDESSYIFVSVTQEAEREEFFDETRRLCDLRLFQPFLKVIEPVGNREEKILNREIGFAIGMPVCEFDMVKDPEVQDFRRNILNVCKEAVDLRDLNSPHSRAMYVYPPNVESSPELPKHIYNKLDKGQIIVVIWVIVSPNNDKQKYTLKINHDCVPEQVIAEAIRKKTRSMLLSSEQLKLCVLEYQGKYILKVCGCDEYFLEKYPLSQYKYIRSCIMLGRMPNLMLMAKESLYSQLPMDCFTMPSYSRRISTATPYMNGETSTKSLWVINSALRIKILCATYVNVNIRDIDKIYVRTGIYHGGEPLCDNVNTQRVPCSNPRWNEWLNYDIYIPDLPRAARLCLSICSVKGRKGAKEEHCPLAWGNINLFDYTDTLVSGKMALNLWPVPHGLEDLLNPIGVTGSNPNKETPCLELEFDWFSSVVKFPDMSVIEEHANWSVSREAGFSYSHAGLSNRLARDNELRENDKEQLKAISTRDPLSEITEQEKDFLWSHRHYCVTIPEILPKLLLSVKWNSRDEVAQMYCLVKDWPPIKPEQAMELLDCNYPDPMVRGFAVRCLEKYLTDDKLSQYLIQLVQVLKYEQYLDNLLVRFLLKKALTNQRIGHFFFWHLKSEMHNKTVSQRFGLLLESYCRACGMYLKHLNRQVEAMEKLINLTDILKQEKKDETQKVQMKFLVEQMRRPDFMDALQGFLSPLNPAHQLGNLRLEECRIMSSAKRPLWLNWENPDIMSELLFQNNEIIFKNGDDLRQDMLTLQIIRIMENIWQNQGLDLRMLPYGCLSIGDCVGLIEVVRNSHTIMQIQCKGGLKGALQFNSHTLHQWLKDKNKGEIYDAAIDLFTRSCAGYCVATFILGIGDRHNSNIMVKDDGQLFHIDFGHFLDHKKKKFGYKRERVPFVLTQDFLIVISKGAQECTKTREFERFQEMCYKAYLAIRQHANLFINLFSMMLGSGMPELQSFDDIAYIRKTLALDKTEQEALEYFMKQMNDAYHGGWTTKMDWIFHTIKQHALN
Method in brief: (§2)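 KINOMEscan competition-binding profiling across the panel of 468 kinases and mutants, with inhibitor tested at 1 μM. Binding is expressed as percent of control, with DMSO as the reference control.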

[6] = target: Mitogen-activated protein kinase 1 (Homo sapiens) (UniProt P28482); assay: Binding affinity to wild-type human full length ERK2 (M1 to S360 residues) expressed in bacterial expression system assessed as remaining unbound target protein level at 1000 nM by Kinomescan method relative to control; method in brief: as §1
[7] = target: Serine/threonine-protein kinase Sgk2 (Homo sapiens) (UniProt Q9HBY8); assay: Binding affinity to wild-type human partial length SGK2 (L54 to C427 residues) expressed in mammalian expression system assessed as remaining unbound target protein level at 1000 nM by Kinomescan method relative to control
[8] = system: Tyrosine-protein kinase ABL1 (Homo sapiens), P00519 [H396P]; assay: Binding affinity to human phosphorylated ABL1 H396P mutant (S229 to K512 residues) expressed in mammalian expression system assessed as remaining unbound target protein level at 1000 nM by Kinomescan method relative to control; method in brief: as §1
[9] = target: Tyrosine-protein kinase ZAP-70 (Homo sapiens) (UniProt P43403); assay: Binding affinity to wild-type human partial length ZAP70 (D20 to G299 residues) expressed in mammalian expression system assessed as remaining unbound target protein level at 1000 nM by Kinomescan method relative to control
[10] = target: Serine/threonine-protein kinase DCLK3 (Homo sapiens) (UniProt Q9C098); assay: Binding affinity to wild-type human partial length DCAMKL3 (E140 to V628 residues) expressed in bacterial expression system assessed as remaining unbound target protein level at 1000 nM by Kinomescan method relative to control
[11] = Apparent volume of distribution in mouse at 3 mg/kg, iv by LC-MS/MS analysis; assay type: ADME, organism-based; settings: in vivo, read-out: Vz
Method in brief: (§3)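 Non-compartmental PK. Male SD rats 190-210 g, mice and beagle dogs acclimatized one week, fasted 12 h with water, split into iv and po groups (mice 48, rats 6, dogs 6). iv 3/3/2 mg/kg (mice/rats/dogs); po 10/20/10 mg/kg; vehicle DMSO in 5% glucose water. Blood at 2 or 5 to 720 min; plasma protein-precipitated with methanol, caffeine internal standard, LC-MS/MS.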

[12] = system: Epidermal growth factor receptor (Homo sapiens), P00533 [UNDEFINED MUTATION]; assay: Binding affinity to human partial length EGFR L747-S752del/P753S mutant expressed in bacterial expression system assessed as remaining unbound target protein level at 1000 nM by Kinomescan method relative to control; method in brief: as §2
Epidermal growth factor receptor (Homo sapiens), P00533 [UNDEFINED MUTATION], sequence (P00533 whole entry, looked up, stated change not applied): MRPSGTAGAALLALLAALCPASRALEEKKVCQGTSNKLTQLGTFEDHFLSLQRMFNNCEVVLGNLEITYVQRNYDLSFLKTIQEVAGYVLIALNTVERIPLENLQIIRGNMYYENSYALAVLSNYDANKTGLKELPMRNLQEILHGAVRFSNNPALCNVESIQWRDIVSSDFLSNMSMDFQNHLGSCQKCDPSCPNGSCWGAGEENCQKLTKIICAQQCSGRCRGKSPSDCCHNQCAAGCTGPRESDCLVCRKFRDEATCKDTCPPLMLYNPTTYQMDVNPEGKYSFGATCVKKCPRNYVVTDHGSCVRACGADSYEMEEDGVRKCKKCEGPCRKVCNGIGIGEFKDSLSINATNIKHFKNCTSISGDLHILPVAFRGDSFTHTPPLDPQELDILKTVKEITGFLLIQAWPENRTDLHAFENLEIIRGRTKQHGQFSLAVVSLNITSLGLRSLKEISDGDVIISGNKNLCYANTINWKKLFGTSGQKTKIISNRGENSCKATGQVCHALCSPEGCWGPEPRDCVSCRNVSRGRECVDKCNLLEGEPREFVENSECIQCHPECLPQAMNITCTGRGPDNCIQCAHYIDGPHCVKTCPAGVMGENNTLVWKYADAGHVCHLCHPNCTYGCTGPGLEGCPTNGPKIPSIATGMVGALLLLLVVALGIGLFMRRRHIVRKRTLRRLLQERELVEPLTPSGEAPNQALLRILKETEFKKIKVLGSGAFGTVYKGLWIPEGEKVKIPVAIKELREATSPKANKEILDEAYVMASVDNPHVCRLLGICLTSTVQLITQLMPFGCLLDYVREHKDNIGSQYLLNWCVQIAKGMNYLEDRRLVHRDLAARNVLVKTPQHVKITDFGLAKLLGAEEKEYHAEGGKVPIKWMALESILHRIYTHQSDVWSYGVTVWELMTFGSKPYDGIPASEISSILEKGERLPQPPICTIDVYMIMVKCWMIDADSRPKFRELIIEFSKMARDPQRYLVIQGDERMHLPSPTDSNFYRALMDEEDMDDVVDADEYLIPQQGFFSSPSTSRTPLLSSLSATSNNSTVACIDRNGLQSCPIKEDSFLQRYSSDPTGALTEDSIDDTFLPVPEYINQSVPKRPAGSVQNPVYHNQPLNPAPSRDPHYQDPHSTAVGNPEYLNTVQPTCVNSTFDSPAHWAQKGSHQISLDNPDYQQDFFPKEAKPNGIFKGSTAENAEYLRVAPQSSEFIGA

Homo sapiens = species: Homo sapiens; assay: Selectivity ratio of IC50 for recombinant GST-tagged inactive state of human CDK11 to IC50 for recombinant full length His-tagged human CDK9/CyclinT1
[13] = target: Myosin-IIIb (Homo sapiens) (UniProt Q8WXR4); assay: Binding affinity to wild-type human partial length MYO3B (M1 to D357 residues) expressed in bacterial expression system assessed as remaining unbound target protein level at 1000 nM by Kinomescan method relative to control
[14] = target: Insulin receptor-related protein (Homo sapiens) (UniProt P14616); assay: Binding affinity to wild-type human partial length INSRR (R950 to E1278 residues) expressed in bacterial expression system assessed as remaining unbound target protein level at 1000 nM by Kinomescan method relative to control
Insulin receptor-related protein (Homo sapiens), sequence (P14616 27-742 limits assumed): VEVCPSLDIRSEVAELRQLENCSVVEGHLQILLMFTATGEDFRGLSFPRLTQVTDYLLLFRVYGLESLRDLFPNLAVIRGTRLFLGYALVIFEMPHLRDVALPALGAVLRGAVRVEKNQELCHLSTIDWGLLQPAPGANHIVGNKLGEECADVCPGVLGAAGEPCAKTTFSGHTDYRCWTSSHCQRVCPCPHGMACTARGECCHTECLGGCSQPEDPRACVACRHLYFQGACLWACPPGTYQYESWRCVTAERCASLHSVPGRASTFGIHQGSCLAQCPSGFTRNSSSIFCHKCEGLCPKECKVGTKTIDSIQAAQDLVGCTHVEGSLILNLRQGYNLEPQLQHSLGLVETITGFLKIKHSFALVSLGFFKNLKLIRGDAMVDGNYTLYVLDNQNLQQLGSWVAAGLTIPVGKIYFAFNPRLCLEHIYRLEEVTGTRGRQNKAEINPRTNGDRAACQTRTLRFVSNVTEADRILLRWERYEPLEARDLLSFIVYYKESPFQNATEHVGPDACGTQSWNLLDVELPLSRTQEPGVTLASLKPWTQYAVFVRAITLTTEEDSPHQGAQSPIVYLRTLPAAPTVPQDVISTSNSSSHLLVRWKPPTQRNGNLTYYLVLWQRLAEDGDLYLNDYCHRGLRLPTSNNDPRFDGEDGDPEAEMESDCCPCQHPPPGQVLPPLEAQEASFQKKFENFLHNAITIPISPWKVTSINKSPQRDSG
Insulin receptor-related protein (Homo sapiens), sequence (P14616 747-1297 limits assumed): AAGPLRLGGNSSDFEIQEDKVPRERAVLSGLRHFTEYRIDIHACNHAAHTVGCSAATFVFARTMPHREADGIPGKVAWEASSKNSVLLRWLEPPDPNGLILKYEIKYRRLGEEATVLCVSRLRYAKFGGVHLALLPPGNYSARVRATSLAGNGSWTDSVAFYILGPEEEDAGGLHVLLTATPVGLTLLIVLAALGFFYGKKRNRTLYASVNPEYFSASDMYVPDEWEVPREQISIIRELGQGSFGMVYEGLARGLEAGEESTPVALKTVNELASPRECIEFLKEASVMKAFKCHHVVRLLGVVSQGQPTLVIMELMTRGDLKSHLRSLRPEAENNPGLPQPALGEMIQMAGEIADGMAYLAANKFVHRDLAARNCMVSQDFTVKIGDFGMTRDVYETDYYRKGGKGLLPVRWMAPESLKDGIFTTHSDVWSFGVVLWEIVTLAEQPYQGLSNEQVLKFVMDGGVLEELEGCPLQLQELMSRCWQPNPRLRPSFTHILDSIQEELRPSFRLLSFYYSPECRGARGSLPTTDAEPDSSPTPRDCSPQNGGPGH

[15] = target: Death-associated protein kinase 2 (Homo sapiens) (UniProt Q9UIK4); assay: Binding affinity to wild-type human full length DAPK2 (M1 to S370 residues) expressed in bacterial expression system assessed as remaining unbound target protein level at 1000 nM by Kinomescan method relative to control
Death-associated protein kinase 2 (Homo sapiens), sequence (Q9UIK4 whole entry, looked up, the tested form may be a part): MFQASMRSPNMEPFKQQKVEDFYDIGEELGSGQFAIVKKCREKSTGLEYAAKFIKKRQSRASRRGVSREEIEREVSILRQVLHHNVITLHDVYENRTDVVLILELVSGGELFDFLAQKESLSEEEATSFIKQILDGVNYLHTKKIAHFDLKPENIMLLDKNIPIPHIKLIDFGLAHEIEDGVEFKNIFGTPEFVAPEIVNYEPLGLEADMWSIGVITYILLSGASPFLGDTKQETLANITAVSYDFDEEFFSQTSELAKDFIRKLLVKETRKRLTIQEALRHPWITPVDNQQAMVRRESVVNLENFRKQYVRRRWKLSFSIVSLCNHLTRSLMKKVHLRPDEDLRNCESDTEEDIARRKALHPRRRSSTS
Method in brief: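 KINOMEscan competition binding profile across a panel of 468 kinases and mutants, with the inhibitor tested at a single concentration of 1 μM. Binding is reported as percent of control, meaning signal relative to a DMSO control.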

[16] = AUC (0 to t) in Sprague-Dawley rat at 20 mg/kg, po by LC-MS/MS analysis; assay type: ADME, organism-based; settings: in vivo; method in brief: as §3
[17] = system: Mast/stem cell growth factor receptor Kit (Homo sapiens), P10721 [D816H]; assay: Binding affinity to human partial length KIT D816H mutant (I571 to D952 residues) expressed in mammalian expression system assessed as remaining unbound target protein level at 1000 nM by Kinomescan method relative to control; method in brief: as §2
[18] = target: Serine/threonine-protein kinase LATS1 (Homo sapiens) (UniProt O95835); assay: Binding affinity to wild-type human partial length LATS1 (Q678 to V1130 residues) expressed in bacterial expression system assessed as remaining unbound target protein level at 1000 nM by Kinomescan method relative to control
Serine/threonine-protein kinase LATS1 (Homo sapiens), sequence (O95835 whole entry, the tested form may be a part): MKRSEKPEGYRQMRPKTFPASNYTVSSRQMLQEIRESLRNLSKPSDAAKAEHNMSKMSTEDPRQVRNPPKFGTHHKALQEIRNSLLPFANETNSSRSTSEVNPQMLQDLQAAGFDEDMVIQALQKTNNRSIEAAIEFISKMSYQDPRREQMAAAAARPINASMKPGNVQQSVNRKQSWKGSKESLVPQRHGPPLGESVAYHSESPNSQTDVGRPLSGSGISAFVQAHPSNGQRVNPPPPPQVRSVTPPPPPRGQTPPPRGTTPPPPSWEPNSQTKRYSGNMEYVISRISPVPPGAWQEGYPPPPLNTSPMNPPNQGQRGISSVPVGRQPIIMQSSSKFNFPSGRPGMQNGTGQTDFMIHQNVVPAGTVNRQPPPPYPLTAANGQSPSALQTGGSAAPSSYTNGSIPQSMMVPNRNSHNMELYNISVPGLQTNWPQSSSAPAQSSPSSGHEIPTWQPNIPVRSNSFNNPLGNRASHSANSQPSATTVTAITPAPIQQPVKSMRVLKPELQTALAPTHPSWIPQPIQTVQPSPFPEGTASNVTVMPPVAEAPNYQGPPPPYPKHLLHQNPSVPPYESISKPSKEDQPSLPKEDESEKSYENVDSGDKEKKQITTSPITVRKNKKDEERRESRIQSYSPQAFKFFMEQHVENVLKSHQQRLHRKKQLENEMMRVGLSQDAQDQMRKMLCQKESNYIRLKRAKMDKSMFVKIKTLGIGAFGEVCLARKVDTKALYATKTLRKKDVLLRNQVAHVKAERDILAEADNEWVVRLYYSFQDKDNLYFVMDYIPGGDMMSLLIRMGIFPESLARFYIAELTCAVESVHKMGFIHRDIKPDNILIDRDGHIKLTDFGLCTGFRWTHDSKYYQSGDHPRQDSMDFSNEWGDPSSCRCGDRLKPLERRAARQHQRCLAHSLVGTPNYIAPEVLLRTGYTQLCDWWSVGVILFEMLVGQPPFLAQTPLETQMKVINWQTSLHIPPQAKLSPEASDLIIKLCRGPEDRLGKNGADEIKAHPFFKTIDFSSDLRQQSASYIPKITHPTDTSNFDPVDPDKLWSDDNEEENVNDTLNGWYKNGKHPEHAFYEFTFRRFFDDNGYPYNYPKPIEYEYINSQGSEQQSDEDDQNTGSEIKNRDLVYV

[19] = target: Serine/threonine-protein kinase PAK 6 (Homo sapiens) (UniProt Q9NQU5); assay: Binding affinity to wild-type human partial length PAK6 (N298 to C681 residues) expressed in bacterial expression system assessed as remaining unbound target protein level at 1000 nM by Kinomescan method relative to control

COCCN[C@H]1CC[C@H](Nc2cc(-c3csc(NCC4(C#N)CCOCC4)n3)c(Cl)cn2)CC1
IC50 (CDK2/Cyclin A2): 2860 nM | Activity [1]: 88% | Activity [2]: 100% | Activity [3]: 100% | Activity [4]: 100% | Activity [5]: 54% | Activity [6]: 96% | Activity [7]: 89% | Activity [8]: 95% | Activity [9]: 79% | Activity [10]: 97% | Vd [11]: 18.2 L/kg | Activity [12]: 79% | Ratio IC50 (Homo sapiens): > 1000 | Activity [13]: 82% | Activity [14]: 92% | Activity [15]: 95% | AUC(0-t) [16]: 1780 ng·h/mL | Activity [17]: 72% | Activity [18]: 96% | Activity [19]: 92%
